Tests used:
MCF7 = assay: Antiproliferative activity against human MCF7 cells after 72 hrs; assay type: functional, cell-based; settings: MCF7, 72 h
In short: (§1)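 Cells were grown in a 1:1 Advanced DMEM/F12 mix with nonessential amino acids, 2 mM L-glutamine, penicillin/streptomycin and 10% FBS at 37 °C and 5% CO₂. They were seeded at 2000/well and left to attach overnight, then dosed over a concentration range (1% DMSO final) for 72 h. Viable cells were read by MTS/PMS, normalised to 1% DMSO controls (100%), and IC50 was taken from a nonlinear dose–response fit; three experiments, each in triplicate.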

SK-BR-3 = assay: Antiproliferative activity against human SKBr3 cells after 72 hrs; assay type: functional, cell-based; settings: SK-BR-3, 72 h; in short: as §1

SMILES	IC50 (MCF7) [µM]	IC50 (SK-BR-3) [µM]
CC(=O)O[C@@H]1C[C@H]2C(C)(C)C(O)C=C[C@]2(C)[C@H]2CC[C@@]3(C)C(c4ccoc4)OC(O)[C@H]4O[C@]43[C@@]21C (single isomer, unassigned)	47.7	82.4
CCO[C@@H]1C[C@H]2C(C)(C)C(=O)C=C[C@]2(C)[C@H]2CC[C@@]3(C)[C@@H](c4ccoc4)OC(=O)[C@H]4O[C@]43[C@@]21C	14.8	12.1
CCO/N=C1\C=C[C@]2(C)[C@H]3CC[C@@]4(C)[C@@H](c5ccoc5)OC(=O)[C@H]5O[C@]54[C@]3(C)[C@H](OC(C)=O)C[C@H]2C1(C)C	> 100	> 100
CC(=O)O[C@@H]1C[C@H]2C(C)(C)C(=O)C=C[C@]2(C)[C@H]2CC[C@@]3(C)[C@H](c4ccoc4)OC(=O)[C@H]4O[C@]43[C@@]21C [GEDUNIN]	8.84	3.22
CC1(C)C(=O)C=C[C@]2(C)[C@H]3CC[C@@]4(C)[C@H](c5ccoc5)OC(=O)[C@H]5O[C@]54[C@]3(C)[C@H](O)C[C@@H]12 [DEACETYLGEDUNIN]	29	21.1
CC1(C)C(=O)C=C[C@]2(C)[C@H]3CC[C@@]4(C)[C@@H](c5ccoc5)OC(=O)[C@H]5O[C@]54[C@]3(C)C(=O)C[C@@H]12	10.9	4.49
CC(=O)O[C@@H]1C[C@H]2C(C)(C)C(=O)CC[C@]2(C)[C@H]2CC[C@@]3(C)[C@@H](c4ccoc4)OC(=O)[C@H]4O[C@]43[C@@]21C	> 100	> 100
CC1(C)C(=O)C=C[C@]2(C)[C@H]3CC[C@@]4(C)[C@@H](c5ccoc5)OC(=O)[C@H]5O[C@]54[C@]3(C)[C@H](OC(N)=O)C[C@@H]12	9.79	7.05
CC(=O)O[C@@H]1C[C@H]2C(C)(C)/C(=N/O)C=C[C@]2(C)[C@H]2CC[C@@]3(C)[C@@H](c4ccoc4)O/C(=N\O)[C@H]4O[C@]43[C@@]21C	33.2	26.5
CC1(C)C(=O)[C@H]2O[C@H]2[C@]2(C)[C@H]3CC[C@@]4(C)C(c5ccoc5)OC(=O)[C@H]5O[C@]54[C@]3(C)[C@H](O)C[C@@H]12 (single isomer, unassigned)	> 100	> 100
CC(=O)O[C@@H]1C[C@H]2C(C)(C)C(=O)C(O)C(O)[C@]2(C)[C@H]2CC[C@@]3(C)[C@@H](c4ccoc4)OC(=O)[C@H]4O[C@]43[C@@]21C (some centres not stated)	> 100	> 100

The remaining lines, values ahead:

IC50 (MCF7) [µM]	IC50 (SK-BR-3) [µM]	SMILES
> 100	> 100	CC(=O)O[C@@H]1C[C@H]2C(C)(C)/C(=N/OCc3ccccc3)C=C[C@]2(C)[C@H]2CC[C@@]3(C)[C@@H](c4ccoc4)OC(=O)[C@H]4O[C@]43[C@@]21C
> 100	> 100	CC(=O)OC1C=C[C@]2(C)[C@H]3CC[C@@]4(C)C(c5ccoc5)OC(=O)[C@H]5O[C@]54[C@]3(C)[C@H](OC(C)=O)C[C@H]2C1(C)C (single isomer, unassigned)
> 100	> 100	CO/N=C1\C=C[C@]2(C)[C@H]3CC[C@@]4(C)[C@@H](c5ccoc5)OC(=O)[C@H]5O[C@]54[C@]3(C)[C@H](OC(C)=O)C[C@H]2C1(C)C
37.3	18.1	CCCO[C@@H]1C[C@H]2C(C)(C)C(=O)C=C[C@]2(C)[C@H]2CC[C@@]3(C)[C@@H](c4ccoc4)OC(=O)[C@H]4O[C@]43[C@@]21C
> 100	> 100	CCC(=O)O[C@@H]1C[C@H]2C(C)(C)C(=O)C=C[C@]2(C)[C@H]2CC[C@@]3(C)[C@@H](c4ccoc4)OC(=O)[C@H]4O[C@]43[C@@]21C
54.3	47.7	CC(=O)O[C@@H]1C[C@H]2C(C)(C)C(O)C=C[C@]2(C)[C@H]2CC[C@@]3(C)C(c4ccoc4)OC(=O)[C@H]4O[C@]43[C@@]21C (single isomer, unassigned)
38.9	13	CO[C@@H]1C[C@H]2C(C)(C)C(=O)C=C[C@]2(C)[C@H]2CC[C@@]3(C)[C@@H](c4ccoc4)OC(=O)[C@H]4O[C@]43[C@@]21C
> 100	> 100	CC1(C)C(=O)C=C[C@]2(C)[C@H]3CC[C@@]4(C)[C@@H](c5ccoc5)OC(=O)[C@H]5O[C@]54[C@]3(C)[C@H](OCc3ccccc3)C[C@@H]12
> 100	> 100	CC(=O)O[C@@H]1C[C@H]2C(C)(C)C(=O)C3OC(C)(C)OC3[C@]2(C)[C@H]2CC[C@@]3(C)C(c4ccoc4)OC(=O)[C@H]4O[C@]43[C@@]21C (single isomer, unassigned)
> 100	> 100	CC(=O)O[C@@H]1C[C@H]2C(C)(C)C(O)CC[C@]2(C)[C@H]2CC[C@@]3(C)[C@@H](c4ccoc4)OC(O)[C@H]4O[C@]43[C@@]21C (some centres not stated)

Reference: ChEMBL document CHEMBL1140159, “Gedunin, a novel hsp90 inhibitor: semisynthesis of derivatives and preliminary structure-activity relationships” (J Med Chem, 2008)
